Measurements from ChEMBL document CHEMBL1806372, “Cytotoxic ring A-modified steroid analogues derived from Grundmann's ketone” (Eur J Med Chem, 2011).
The source made the active and inactive calls. The calls are words filed in the database; no cut-off is given here.

Key:
[1] = tested on: Aspergillus niger; test: Antifungal activity against Aspergillus niger assessed as zone of inhibition at 5 uL and 28 degC after 36 hrs by disk diffusion method; format: functional
Summary of the method: (§1)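 Agar disc diffusion with the test compound applied as a 1% (w/v) DMSO solution. Yeasts were grown on AC agar and Aspergillus niger on potato dextrose broth agar, each strain spread evenly. Plates were covered and kept 36 h at 28 °C, and the inhibition zone diameter was read in mm. Clotrimazole served as reference.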

[2] = tested on: Streptococcus entericus; test: Antibacterial activity against Streptococcus entericus assessed as zone of inhibition at 5 uL and 32 degC after 36 hrs by disk diffusion method; format: functional
Summary of the method: (§2)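 Disc diffusion on AC agar, each strain spread evenly over the medium; test compounds given as 1% (w/v) DMSO solutions. Plates covered and incubated 36 h at 32 °C, then the diameter of the zone of inhibited growth measured in mm. Tetracycline served as antibacterial reference.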

[3] = tested on: Escherichia coli; test: Antibacterial activity against Escherichia coli assessed as zone of inhibition at 5 uL and 32 degC after 36 hrs by disk diffusion method; format: functional; summary of the method: as §2
[4] = Antifungal activity against Hyphopichia burtonii assessed as zone of inhibition at 5 uL and 28 degC after 36 hrs by disk diffusion method; format: functional; summary of the method: as §1
[5] = tested on: HL-60; test: Cytotoxicity against human HL60 cells after 24 hrs by MTT assay; format: functional, cell-based; conditions: HL-60, 24 h
Summary of the method: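 HL-60 cells kept in RPMI 1640 with 10% FBS, no antibiotics, 37 °C, humidified 5% CO2. Cells (9 × 10^5 cells/mL) exposed to compound in 96-well plates for 24 h at 37 °C. MTT in PBS (5 mg/mL) added for 2 h, then DMSO, shaken 1 h and read photometrically. IC50 determined; cisplatin reference.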

[6] = tested on: Yarrowia lipolytica; test: Antifungal activity against Yarrowia lipolytica assessed as zone of inhibition at 5 uL and 28 degC after 36 hrs by disk diffusion method; format: functional; summary of the method: as §1
[7] = tested on: Nakaseomyces glabratus; test: Antifungal activity against Candida glabrata assessed as zone of inhibition at 5 uL and 28 degC after 36 hrs by disk diffusion method; format: functional; summary of the method: as §1
[8] = (§3) Antibacterial activity against Pseudomonas antimicrobica assessed as zone of inhibition at 5 uL and 32 degC after 36 hrs by disk diffusion method; format: functional, Burkholderia gladioli; summary of the method: as §2
[9] = tested on: Staphylococcus equorum; test: Antibacterial activity against Staphylococcus equorum assessed as zone of inhibition at 5 uL and 32 degC after 36 hrs at by disk diffusion method; format: functional; summary of the method: as §2
[10] = tested on: Burkholderia gladioli; test: as §3; format: functional; summary of the method: as §2

## CC(C)CCC[C@@H](C)[C@H]1CC[C@H]2C(/C=C/CN3C(=O)C=CC3=O)=CCC[C@]12C
[1]
  diameter of the inhibition zone (DIZ): inactive
[2]
  diameter of the inhibition zone (DIZ): 15 mm
[3]
  diameter of the inhibition zone (DIZ): 9 mm
[4]
  inhibition zone (IZ): 8 mm
[5]
  IC50: 32 µM
[6]
  diameter of the inhibition zone (DIZ): inactive
[7]
  diameter of the inhibition zone (DIZ): 7 mm
[8]
  diameter of the inhibition zone (DIZ): 10 mm
[9]
  diameter of the inhibition zone (DIZ): 11 mm

## CC(C)CCC[C@@H](C)[C@H]1CC[C@H]2C3=CCn4c(=O)n(C)c(=O)n4[C@@H]3CC[C@]12C
[1]
  diameter of the inhibition zone (DIZ): inactive
[2]
  diameter of the inhibition zone (DIZ): inactive
[3]
  diameter of the inhibition zone (DIZ): inactive
[4]
  diameter of the inhibition zone (DIZ): inactive
[5]
  IC50: 13 µM
[6]
  diameter of the inhibition zone (DIZ): inactive
[7]
  diameter of the inhibition zone (DIZ): inactive
[10]
  diameter of the inhibition zone (DIZ): inactive
[9]
  diameter of the inhibition zone (DIZ): 10 mm

## Clc1ccccc1C(c1ccccc1)(c1ccccc1)n1ccnc1 [CLOTRIMAZOLE]
[1]
  diameter of the inhibition zone (DIZ): 13 mm
[4]
  inhibition zone (IZ): 20 mm
[6]
  diameter of the inhibition zone (DIZ): 18 mm
[7]
  diameter of the inhibition zone (DIZ): 18 mm

## CC(C)CCC[C@@H](C)[C@H]1CC[C@H]2C3=CCn4c(=O)c5ccccc5c(=O)n4[C@@H]3CC[C@]12C
[1]
  diameter of the inhibition zone (DIZ): inactive
[2]
  diameter of the inhibition zone (DIZ): inactive
[3]
  diameter of the inhibition zone (DIZ): inactive
[4]
  inhibition zone (IZ): 7 mm
[5]
  IC50: 17 µM
[6]
  diameter of the inhibition zone (DIZ): inactive
[7]
  diameter of the inhibition zone (DIZ): 10 mm
[8]
  diameter of the inhibition zone (DIZ): 7 mm
[9]
  diameter of the inhibition zone (DIZ): inactive

## CCN1C(=O)[C@H]2[C@H](CC=C3[C@H]2CC[C@]2(C)[C@@H]([C@H](C)CCCC(C)C)CC[C@@H]32)C1=O
[1]
  diameter of the inhibition zone (DIZ): inactive
[2]
  diameter of the inhibition zone (DIZ): 11 mm
[3]
  diameter of the inhibition zone (DIZ): 7 mm
[4]
  inhibition zone (IZ): 7 mm
[5]
  IC50: 13 µM
[6]
  diameter of the inhibition zone (DIZ): inactive
[7]
  diameter of the inhibition zone (DIZ): 8 mm
[8]
  diameter of the inhibition zone (DIZ): 7 mm
[9]
  diameter of the inhibition zone (DIZ): 8 mm

## C=CC1=CCC[C@]2(C)[C@@H]([C@H](C)CCCC(C)C)CC[C@@H]12
[1]
  diameter of the inhibition zone (DIZ): inactive
[2]
  diameter of the inhibition zone (DIZ): 9 mm
[3]
  diameter of the inhibition zone (DIZ): inactive
[4]
  diameter of the inhibition zone (DIZ): inactive
[5]
  IC50: > 100 µM
[6]
  diameter of the inhibition zone (DIZ): inactive
[7]
  diameter of the inhibition zone (DIZ): inactive
[10]
  diameter of the inhibition zone (DIZ): inactive
[9]
  diameter of the inhibition zone (DIZ): 10 mm

## CC(C)=CCCC1=CCn2c(=O)ccc(=O)n2C1
[1]
  diameter of the inhibition zone (DIZ): inactive
[2]
  diameter of the inhibition zone (DIZ): inactive
[3]
  diameter of the inhibition zone (DIZ): inactive
[4]
  diameter of the inhibition zone (DIZ): inactive
[5]
  IC50: 41 µM
[6]
  diameter of the inhibition zone (DIZ): inactive
[7]
  diameter of the inhibition zone (DIZ): inactive
[10]
  diameter of the inhibition zone (DIZ): inactive
[9]
  diameter of the inhibition zone (DIZ): inactive

## CC(C)CCC[C@@H](C)[C@H]1CC[C@H]2C(C#CCCO)=CCC[C@]12C
[1]
  diameter of the inhibition zone (DIZ): inactive
[2]
  diameter of the inhibition zone (DIZ): 14 mm
[3]
  diameter of the inhibition zone (DIZ): 10 mm
[4]
  inhibition zone (IZ): 11 mm
[5]
  IC50: 38 µM
[6]
  diameter of the inhibition zone (DIZ): inactive
[7]
  diameter of the inhibition zone (DIZ): 10 mm
[8]
  diameter of the inhibition zone (DIZ): 11 mm
[9]
  diameter of the inhibition zone (DIZ): 6 mm

## CN(C)[C@@H]1C(O)=C(C(N)=O)C(=O)[C@@]2(O)C(O)=C3C(=O)c4c(O)cccc4[C@@](C)(O)[C@H]3C[C@@H]12 [TETRACYCLINE]
[2]
  diameter of the inhibition zone (DIZ): 22 mm
[3]
  diameter of the inhibition zone (DIZ): 30 mm
[8]
  diameter of the inhibition zone (DIZ): 25 mm
[9]
  diameter of the inhibition zone (DIZ): 30 mm

## CC(C)CCC[C@@H](C)[C@H]1CC[C@H]2C3=CC[C@@H]4C(=O)N(C)C(=O)[C@@H]4[C@@H]3CC[C@]12C
[1]
  diameter of the inhibition zone (DIZ): inactive
[2]
  diameter of the inhibition zone (DIZ): 10 mm
[3]
  diameter of the inhibition zone (DIZ): 10 mm
[4]
  inhibition zone (IZ): 14 mm
[5]
  IC50: 15 µM
[6]
  diameter of the inhibition zone (DIZ): inactive
[7]
  diameter of the inhibition zone (DIZ): 10 mm
[8]
  diameter of the inhibition zone (DIZ): 7 mm
[9]
  diameter of the inhibition zone (DIZ): inactive

## CC(C)CCC[C@@H](C)[C@H]1CC[C@H]2C3=CC[C@@H]4C(=O)OC(=O)[C@@H]4[C@@H]3CC[C@]12C
[1]
  diameter of the inhibition zone (DIZ): inactive
[2]
  diameter of the inhibition zone (DIZ): 12 mm
[3]
  diameter of the inhibition zone (DIZ): 7 mm
[4]
  inhibition zone (IZ): 10 mm
[5]
  IC50: 30 µM
[6]
  diameter of the inhibition zone (DIZ): inactive
[7]
  diameter of the inhibition zone (DIZ): 8 mm
[8]
  diameter of the inhibition zone (DIZ): 10 mm
[9]
  diameter of the inhibition zone (DIZ): inactive

## CC(C)CCC[C@@H](C)[C@H]1CC[C@H]2C(CCCCN3C(=O)C=CC3=O)CCC[C@]12C (mixture of isomers)
[1]
  diameter of the inhibition zone (DIZ): inactive
[2]
  diameter of the inhibition zone (DIZ): 12 mm
[3]
  diameter of the inhibition zone (DIZ): 10 mm
[4]
  inhibition zone (IZ): 9 mm
[5]
  IC50: 14 µM
[6]
  diameter of the inhibition zone (DIZ): inactive
[7]
  diameter of the inhibition zone (DIZ): 8 mm
[8]
  diameter of the inhibition zone (DIZ): 9 mm
[9]
  diameter of the inhibition zone (DIZ): 11 mm

## CCCN1C(=O)[C@H]2[C@H](CC=C3[C@H]2CC[C@]2(C)[C@@H]([C@H](C)CCCC(C)C)CC[C@@H]32)C1=O
[1]
  diameter of the inhibition zone (DIZ): inactive
[2]
  diameter of the inhibition zone (DIZ): 7 mm
[3]
  diameter of the inhibition zone (DIZ): 7 mm
[4]
  inhibition zone (IZ): 14 mm
[5]
  IC50: 7 µM
[6]
  diameter of the inhibition zone (DIZ): 10 mm
[7]
  diameter of the inhibition zone (DIZ): 6 mm
[8]
  diameter of the inhibition zone (DIZ): 7 mm
[9]
  diameter of the inhibition zone (DIZ): inactive

## CC(C)CCC[C@@H](C)[C@H]1CC[C@H]2C(CCCCO)CCC[C@]12C (mixture of isomers)
[5]
  IC50: 13 µM

## CC(C)CCC[C@@H](C)[C@H]1CC[C@H]2C3=CC[C@@H]4C(=O)NC(=O)[C@@H]4[C@@H]3CC[C@]12C
[1]
  diameter of the inhibition zone (DIZ): inactive
[2]
  diameter of the inhibition zone (DIZ): 15 mm
[3]
  diameter of the inhibition zone (DIZ): 24 mm
[4]
  diameter of the inhibition zone (DIZ): inactive
[5]
  IC50: 16 µM
[6]
  diameter of the inhibition zone (DIZ): inactive
[7]
  diameter of the inhibition zone (DIZ): 15 mm
[8]
  diameter of the inhibition zone (DIZ): 11 mm
[9]
  diameter of the inhibition zone (DIZ): 14 mm

## CC(C)CCC[C@@H](C)[C@H]1CC[C@H]2C(/C=C/CO)=CCC[C@]12C
[1]
  diameter of the inhibition zone (DIZ): inactive
[2]
  diameter of the inhibition zone (DIZ): 14 mm
[3]
  diameter of the inhibition zone (DIZ): 10 mm
[4]
  inhibition zone (IZ): 22 mm
[5]
  IC50: 32 µM
[6]
  diameter of the inhibition zone (DIZ): inactive
[7]
  diameter of the inhibition zone (DIZ): 18 mm
[8]
  diameter of the inhibition zone (DIZ): 18 mm
[9]
  diameter of the inhibition zone (DIZ): 12 mm

## CC(C)CCC[C@@H](C)[C@H]1CC[C@H]2C(C#CCCN3C(=O)C=CC3=O)=CCC[C@]12C
[1]
  diameter of the inhibition zone (DIZ): inactive
[2]
  diameter of the inhibition zone (DIZ): 15 mm
[3]
  diameter of the inhibition zone (DIZ): 15 mm
[4]
  inhibition zone (IZ): 12 mm
[5]
  IC50: 46 µM
[6]
  diameter of the inhibition zone (DIZ): inactive
[7]
  diameter of the inhibition zone (DIZ): 10 mm
[8]
  diameter of the inhibition zone (DIZ): 13 mm
[9]
  diameter of the inhibition zone (DIZ): 11 mm
